The text below walks through data of PubChem BioAssay AID602172 (The Scripps Research Institute Molecular Screening Center, 2012).

Calls of active or inactive are those of the source.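 Rule for the calls: active = DNA binding activation reaching at least 20% of the dioxin reference response; inactive = the rest.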

The test has as its system Aryl hydrocarbon receptor (Cavia porcellus). In words: AHR transformation and DRE binding stimulation – cell lysate, guinea pig liver cytosol, radiometric EMSA, mechanism study for AHR activator project, late-stage follow-up (AID 602172). Conditions: radiometric gel; for DNA binding activation (% of TCDD): at 10 µM, hits give high values. Summed up:
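Measured by – native 4% PAGE gel shift, phosphorimager quantification · Assay system – male Hartley guinea pig liver cytosol containing AHR · Quantity – 8 mg/mL cytosolic protein · Timing – compound exposure of cytosol 2.5 h, room temperature · Measure – AHR:DRE complex amount as percent of 20 nM TCDD · Controls – TCDD 20 nM reference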
A general note: A gel shift assay detects complexes by their altered migration in electrophoresis.

For the molecule `CN(C)c1nc(N)nc(-c2nc3ccccc3s2)n1`, the DNA binding activation (% of TCDD) was 58.6%.

Take `CC(=O)c1ccc(NC(=O)c2cc(Cl)nc3ccccc23)cc1`: the DNA binding activation (% of TCDD) was 5.3% (inactive).

As to `O=C1c2ccccc2-c2nc3ccccc3nc21`, the DNA binding activation (% of TCDD) is 59.4%.

In the case of `CN1CCN(CCCNC(=O)c2cc3c(-c4ccc(Cl)cc4)nn(C)c3s2)CC1`, the DNA binding activation (% of TCDD) was 5.4% (inactive).

Regarding `COc1cc2ccccc2cc1C(=O)Nc1ccc(C)cc1`, the DNA binding activation (% of TCDD) was 67.8%.

Take `Cc1ccccc1-c1nc(-c2cccnc2)no1`: the DNA binding activation (% of TCDD) is 40.4%.

Consider `O=C(CN1CCOCC1)Nc1nc2ccc([N+](=O)[O-])cc2s1`, for which the DNA binding activation (% of TCDD) was 3.2% (inactive).

As to `Cc1ccc(-c2cc(-c3cccs3)[nH]n2)c(O)c1`, the EC50 (usually the concentration that produces a half-maximal response) is 0.5 µM.

For `CCCC(=O)Nc1nn(C)c2nc3cc(C)ccc3cc12`, the DNA binding activation (% of TCDD) is 12.1% (inactive).

Take `O=C(Nc1cccc(Cl)c1)c1cccnn1`: the DNA binding activation (% of TCDD) is 21.6%.

In the case of `Cn1c(C(=O)N2CCC(C(N)=O)CC2)cc2cc(Cl)ccc21`, the DNA binding activation (% of TCDD) was 27.8%.

`COc1ccc(Cl)cc1C(=O)Nc1ccc(N(C)C(C)=O)cc1`: the DNA binding activation (% of TCDD) is 20.2%.

As to `Cc1nc(N)nc(Nc2ccc(Cl)cc2)c1Br`, the EC50 is 1 µM.

For `CCOc1ccc(-c2cc(C)n3nc(C(N)=O)cc3n2)cc1`, the DNA binding activation (% of TCDD) is 8.2% (inactive).

For `COc1ccc(C(=O)Nc2cc(OC)c(NC(=O)c3ccco3)cc2OC)cc1`, the DNA binding activation (% of TCDD) was 10% (inactive).

Consider `CCC(=O)Nc1cc(OC)c(NC(=O)c2ccccc2)cc1OC`, for which the DNA binding activation (% of TCDD) is 7% (inactive).

`Cc1c(-c2ccn[nH]2)cc(NC(=O)c2ccc(Cl)cc2)c(=O)n1N`: the DNA binding activation (% of TCDD) is 4.4% (inactive).

With `COc1cc2c(cc1NC(=O)Nc1ccc(C)cc1)oc1ccccc12`, the DNA binding activation (% of TCDD) is 17% (inactive).

Regarding `Cc1cc(Nc2ccc(Br)cc2)n2nc(C)nc2n1`, the DNA binding activation (% of TCDD) was 8.6% (inactive).

As for `CCOc1ccc(NC(=O)c2cc3ccccc3cc2OC)cc1`, the DNA binding activation (% of TCDD) was 46.8%.

As to `COc1ccccc1NC(=O)Nc1cccnc1`, the DNA binding activation (% of TCDD) is 10% (inactive).

Take `COc1ccccc1C(=O)Nc1ccc(N2CCCCC2)cc1`: the DNA binding activation (% of TCDD) is 42%.

For `Cc1nnc(N2C(=O)c3cccc4c([N+](=O)[O-])ccc(c34)C2=O)s1`, the DNA binding activation (% of TCDD) is 3.7% (inactive).

In the case of `COc1ccccc1NC(=O)c1ccc2c(c1)nnn2C`, the DNA binding activation (% of TCDD) was 15% (inactive).

As for `Cn1c(N)c(C(=O)Nc2ccccc2F)sc1=S`, the DNA binding activation (% of TCDD) is 37%.

Consider `CCOC(=O)Cc1cc(-c2ccc(O)cc2)nc2ccc3ccccc3c12`, for which the DNA binding activation (% of TCDD) is 15.3% (inactive).

`COc1ccccc1NC(=O)c1ccc(C(=O)Nc2ccccc2OC)nc1`: the DNA binding activation (% of TCDD) is 6.4% (inactive).

Consider `COc1ccc(NC(=O)c2cccc3c(Br)cccc23)cc1`, for which the DNA binding activation (% of TCDD) was 18% (inactive).

Turning to `O=C(Nc1ccon1)c1cnc2sccn2c1=O`, the DNA binding activation (% of TCDD) was 21%.

Turning to `CCOc1ccccc1NC(=O)c1ccc2nccnc2c1`, the DNA binding activation (% of TCDD) was 20% (inactive).

For `Cc1csc(SCC(=O)Nc2ccc(Cl)cn2)n1`, the DNA binding activation (% of TCDD) is 7.8% (inactive).

As for `COC(=O)c1ccccc1NC(=O)Cn1ccnc1`, the DNA binding activation (% of TCDD) is 5.2% (inactive).

Consider `Cc1ccc(Nc2ncccc2C(N)=O)cc1`, for which the DNA binding activation (% of TCDD) is 17.6% (inactive).
